The nature of data set [1]: Cytotoxicity against human HepG2 cells assessed as reduction in cell viability after 72 hrs by MTT assay. Format: cell-based.
A further data set concerns Leishmania donovani. Put plainly: Antileishmanial activity against Leishmania donovani MHOM/IN/00/DEVI promastigotes assessed as inhibition of metabolic activity measured after 72 hrs by MTT assay. The class given is functional, organism-based. In short, it runs like this:
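L. donovani MHOM/IN/00/DEVI promastigotes grown in Schneider's medium with 20% FCS at 27 °C. Log-phase parasites at 10⁶/mL were exposed in duplicate to serial compound concentrations in DMSO (final <0.5%) for 72 h at 27 °C. MTT was added for 4 h and absorbance read at 570 nm. EC50 from non-linear regression, mean of at least three independent experiments.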
On the technique in general: Tetrazolium assays rely on reduction of a dye to a coloured formazan, in cell work by metabolically active cells.

For data set [2], the system named is Trypanosoma brucei brucei. Put plainly: […] activity against Trypanosoma brucei brucei AnTat 1.9 measured after 74 hrs by Alamar blue assay. Format: functional, organism-based. To be noted: AnTat 1.9, 74 h. In short, it runs like this:
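Bloodstream T. b. brucei AnTat 1.9 grown at 37 °C, 5% CO₂ in MEM with Earle's salts plus mercaptoethanol, L-cysteine, bathocuproine sulfate and 20% heat-inactivated horse serum. Seeded at 2000 parasites/100 µL and exposed in duplicate to compounds in DMSO for 69 h. Alamar Blue then added for 5 h, fluorescence read at ex 530/em 590 nm. EC50 by nonlinear regression from three independent experiments.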
(In general: Resazurin is reduced to fluorescent resorufin, in cell work by metabolically active cells.)

The nature of data set [3]: Solubility of the compound in aqueous medium at highest dose. Format: physicochemical. The conditions noted are these: buffer.
Data set [4] can be described thus: Selectivity index, ratio of CC50 for human HepG2 cells to EC50 for Trypanosoma brucei brucei AnTat 1.9. Format: toxicity. The conditions noted are these: read-out: Selectivity Index.
The subject of another data set is THP-1. Put plainly: Cytotoxicity against human THP-1 cells assessed as reduction in cell viability after 72 hrs by MTT assay. Format: functional. The essentials:
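THP-1 cells at 5×10⁴ cells/mL in complete RPMI were exposed in duplicate to compounds in DMSO (final <0.5%) for 72 h at 37 °C. MTT at 0.5 mg/mL for 2 h, formazan dissolved in DMSO, absorbance read at 570 nm with 630 nm reference. CC50 from the dose-response curve, mean of three independent experiments.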

Data set [5] is described as follows: Selectivity index, ratio of CC50 for cytotoxicity against human HepG2 cells to EC50 for antileishmanial activity against Leishmania donovani MHOM/IN/00/DEVI promastigotes. Format: toxicity, cell-based. The conditions noted are these: read-out: Selectivity Index.

Consider `O=[N+]([O-])c1c(CS(=O)(=O)c2ccccc2)nc2c(-c3ccncc3)cc(Cl)cn12`, for which, in data set [1], the 50% cytotoxic concentration (CC50) (commonly the concentration giving 50% cytotoxicity) at 72 h is greater than 50000 nM. The EC50 (as a rule, the concentration that produces a half-maximal response) is 1200 nM in the data set on Leishmania donovani and 250 nM in data set [2].

As for `O=[N+]([O-])c1c(CS(=O)(=O)c2ccccc2)nc2c(C#Cc3cccs3)cc(Cl)cn12`, in data set [1], the CC50 at 72 h is greater than 3900 nM. Besides, the solubility entry in data set [3] is listed as “Insoluble”.

Take `COc1ccc(C#Cc2cc(Cl)cn3c([N+](=O)[O-])c(CS(=O)(=O)c4ccccc4)nc23)cc1`: the CC50 at 72 h in data set [1] was greater than 3900 nM. Besides, the solubility result in data set [3] is reported as “Insoluble”.

For the molecule `Cc1ccc(C(=O)Nc2ccc(S(=O)(=O)O)c3cc(S(=O)(=O)O)cc(S(=O)(=O)O)c23)cc1NC(=O)c1cccc(NC(=O)Nc2cccc(C(=O)Nc3cc(C(=O)Nc4ccc(S(=O)(=O)O)c5cc(S(=O)(=O)O)cc(S(=O)(=O)O)c45)ccc3C)c2)c1` [SURAMIN], the CC50 at 72 h in data set [1] is greater than 100000 nM.

Turning to `Nc1c(CS(=O)(=O)c2ccccc2)nc2c(C#CCCO)cc(Cl)cn12`, the CC50 at 72 h in data set [1] was greater than 62500 nM. In addition, the EC50 in the data set with Leishmania donovani is greater than 62500 nM; in data set [2], 6800 nM. Moreover, the selectivity ratio in data set [4] is greater than 9.2. Further, the solubility result in data set [3] is listed as “Insoluble”.

Turning to `O=[N+]([O-])c1c(CS(=O)(=O)c2ccccc2)nc2c(C#Cc3ccccc3)cc(Cl)cn12`, the CC50 at 72 h in data set [1] is greater than 3900 nM. In addition, in data set [3], the solubility result is recorded as “Insoluble”.

In the case of `Nc1ccc(C#Cc2cc(Cl)cn3c([N+](=O)[O-])c(CS(=O)(=O)c4ccccc4)nc23)cc1`, the CC50 at 72 h in data set [1] was greater than 3900 nM. In data set [3], the solubility entry is on record as “Insoluble”.

For `O=C(Cn1ccnc1[N+](=O)[O-])NCc1ccccc1` [BENZNIDAZOLE], the CC50 in the data set with THP-1 is greater than 200000 nM.

Consider `O=[N+]([O-])c1c(CS(=O)(=O)c2ccccc2)nc2c(C#Cc3cccnc3)cc(Cl)cn12`, for which the CC50 at 72 h in data set [1] is greater than 3900 nM. Besides, in data set [3], the solubility result is “Insoluble”.

For `O=[N+]([O-])c1c(CS(=O)(=O)c2ccccc2)nc2c(C#Cc3cccc(F)c3)cc(Cl)cn12`, in data set [1], the CC50 at 72 h is greater than 3900 nM. Moreover, the solubility entry in data set [3] was “Insoluble”.

Consider `CC(O)C#Cc1cc(Cl)cn2c([N+](=O)[O-])c(CS(=O)(=O)c3ccccc3)nc12` (stereo unspecified), for which the CC50 at 72 h in data set [1] turned out to be 44200 nM. Further, the EC50 in the data set with Leishmania donovani is 4700 nM; in data set [2], 40 nM. Besides, the values for the selectivity ratio in data set [5] and in data set [4] were 9.4 and 1100, respectively.

`O=[N+]([O-])c1c(CS(=O)(=O)c2ccccc2)nc2c(Br)cc(Br)cn12`: in data set [1], the CC50 at 72 h is greater than 31000 nM. Besides, the EC50 in the data set with Leishmania donovani was determined as 1800 nM; in data set [2], 2900 nM. For the same molecule, in data set [3], the solubility result is reported as “Insoluble”.

`COc1cccc(C#Cc2cc(Cl)cn3c([N+](=O)[O-])c(CS(=O)(=O)c4ccccc4)nc23)c1`: the CC50 at 72 h in data set [1] is greater than 3900 nM. Moreover, the solubility result in data set [3] is listed as “Insoluble”.

In the case of `O=[N+]([O-])c1c(CS(=O)(=O)c2ccccc2)nc2c(Sc3ccc(Cl)cc3)cc(Cl)cn12`, the EC50 in the data set on Leishmania donovani was determined as 1000 nM; in data set [2], 1300 nM. In data set [4], the selectivity ratio was greater than 76.9.

As for `COc1ccccc1C#Cc1cc(Cl)cn2c([N+](=O)[O-])c(CS(=O)(=O)c3ccccc3)nc12`, the CC50 at 72 h in data set [1] is greater than 3900 nM. Moreover, in data set [3], the solubility result is reported as “Insoluble”.

Turning to `O=[N+]([O-])c1c(CS(=O)(=O)c2ccccc2)nc2c(C#Cc3ccccc3F)cc(Cl)cn12`, the CC50 at 72 h in data set [1] is greater than 3900 nM. Besides, the solubility entry in data set [3] is recorded as “Insoluble”.

In the case of `O=[N+]([O-])c1c(CS(=O)(=O)c2ccccc2)nc2c(C#Cc3ccc(F)cc3)cc(Cl)cn12`, in data set [1], the CC50 at 72 h is greater than 3900 nM. For the same molecule, in data set [3], the solubility entry is on record as “Insoluble”.

`NCCCC(N)(C(=O)O)C(F)F` (stereo unspecified) [EFLORNITHINE]: the CC50 at 72 h in data set [1] was greater than 100000 nM. Besides, the selectivity ratio in data set [4] was greater than 7.5.

With `CC1CS(=O)(=O)CCN1/N=C/c1ccc([N+](=O)[O-])o1` (stereo unspecified) [NIFURTIMOX], the CC50 at 72 h in data set [1] is 45200 nM. This molecule also had an EC50 in data set [2] of 2600 nM. Further, the selectivity ratio in data set [4] is 17.4.

`O=[N+]([O-])c1c(CS(=O)(=O)c2ccccc2)nc2c(C#CCO)cc(Cl)cn12`: the CC50 at 72 h in data set [1] stood at 10100 nM. The figures for the EC50 (in the data set with Leishmania donovani; in data set [2]) were 3900 nM and 120 nM, respectively. The selectivity ratio was found to be 2.6 in data set [5] and 84.2 in data set [4].

With `COc1cccc2c1C(=O)c1c(O)c3c(c(O)c1C2=O)C[C@@](O)(C(=O)CO)C[C@@H]3O[C@H]1C[C@H](N)[C@H](O)[C@H](C)O1` [DOXORUBICIN], the CC50 with THP-1 was 700 nM.

For `CCCCCCCCCCCCCCCCOP(=O)([O-])OCC[N+](C)(C)C` [MILTEFOSINE], the CC50 with THP-1 came to 35000 nM.

On to `CSc1ccc(OCc2ncc([N+](=O)[O-])n2C)cc1` [FEXINIDAZOLE], for which the figures for the EC50 (in the data set on Leishmania donovani; in data set [2]) were 1200 nM and 600 nM, respectively. Also, the CC50 with THP-1 was greater than 200000 nM.

As to `O=[N+]([O-])c1c(CS(=O)(=O)c2ccccc2)nc2c(C#CCOc3ccccc3)cc(Cl)cn12`, the CC50 at 72 h in data set [1] worked out at 8400 nM. The EC50 was 1300 nM in the data set with Leishmania donovani and 160 nM in data set [2]. Besides, the selectivity ratio turned out to be 6.5 in data set [5] and 52.5 in data set [4].

As for `O=[N+]([O-])c1c(CS(=O)(=O)c2ccccc2)nc2c(C#Cc3ccc(CO)cc3)cc(Cl)cn12`, in data set [1], the CC50 at 72 h is greater than 15600 nM. Moreover, the EC50 with Leishmania donovani was 1600 nM; in data set [2] it was 160 nM. Also, the selectivity ratio was greater than 9.8 in data set [5] and greater than 97.5 in data set [4]. Besides, the solubility result in data set [3] is “Insoluble”.

Turning to `CC(O)(C#Cc1cc(Cl)cn2c([N+](=O)[O-])c(CS(=O)(=O)c3ccccc3)nc12)c1ccccc1` (stereo unspecified), in data set [1], the CC50 at 72 h was 18800 nM. The figures for the EC50 (in the data set on Leishmania donovani; in data set [2]) were 1000 nM and 130 nM, respectively. For the same molecule, the selectivity ratio was 18.8 in data set [5] and greater than 145 in data set [4].

In the case of `CC(C)(O)C#Cc1cc(Cl)cn2c([N+](=O)[O-])c(CS(=O)(=O)c3ccccc3)nc12`, the CC50 at 72 h in data set [1] is greater than 62500 nM. In addition, the EC50 in the data set on Leishmania donovani is 3000 nM; in data set [2], 120 nM. Further, the selectivity ratio in data set [5] was greater than 20.8; in data set [4] it was greater than 521. Also, in data set [3], the solubility entry is listed as “Insoluble”.

In the case of `O=[N+]([O-])c1c(CS(=O)(=O)c2ccccc2)nc2c(C#CC3(O)CCCC3)cc(Cl)cn12`, in data set [1], the CC50 at 72 h is greater than 31300 nM. The EC50 with Leishmania donovani came out at 1700 nM; in data set [2] it was 100 nM. Further, the values for the selectivity ratio in data set [5] and in data set [4] were greater than 18.4 and greater than 313, respectively. Moreover, the solubility result in data set [3] is listed as “Insoluble”.

With `O=[N+]([O-])c1c(CS(=O)(=O)c2ccccc2)nc2c(C#CC3(O)CCCCC3)cc(Cl)cn12`, in data set [1], the CC50 at 72 h is greater than 25000 nM. Further, the EC50 in the data set with Leishmania donovani is 1000 nM; in data set [2] it was 100 nM. Also, the figures for the selectivity ratio in data set [5] and in data set [4] were greater than 25 and greater than 250, respectively. Moreover, in data set [3], the solubility result was “Insoluble”.

(Values after ChEMBL document CHEMBL4765374, “8-Alkynyl-3-nitroimidazopyridines display potent antitrypanosomal activity against both T. b. brucei and cruzi” (Eur J Med Chem, 2020).)
